From ChEMBL document CHEMBL1949569, “Galactolipids from Bauhinia racemosa as a new class of antifilarial agents against human lymphatic filarial parasite, Brugia malayi” (Eur J Med Chem, 2012)
In brackets after ≈: the same amount, converted by molar mass. Activity calls are given as the source filed them. No cut-off for these calls is given here.

Key:
[1] = test system: Brugia malayi; test: Antifilarial activity against adult Brugia malayi assessed as inhibition of motility at 31.25 ug/ml incubated for 48 hrs followed by washout measured after 1 hr in the absence of drug by microscopic analysis; type: functional
How it was run: (§1)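 Single fully motile female worms from jird peritoneal cavity were exposed in duplicate wells (1000 µL RPMI 1640, antibiotics, 10% FBS) to two-fold dilutions from 31.25 µg/mL, 48 h, 37 °C, CO2. Worms were moved to drug-free medium and motility was read microscopically 1 h later. Result is % motility reduction vs untreated control.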

[2] = test system: Brugia malayi; test: Antifilarial activity against microfilariae Brugia malayi assessed as inhibition of motility at 31.25 ug/ml incubated for 48 hrs followed by washout measured after 1 hr in the absence of drug by microscopic analysis; type: functional
How it was run: (§2)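 Microfilariae came from jird peritoneal fluid passed through a 5.0 µm membrane filter. Twenty live mf per well in 200 µL medium, in duplicate, were given two-fold dilutions from 31.25 µg/mL. Incubation matched the adult worms (48 h, 37 °C, CO2). Motility was scored and reported as % reduction vs untreated control.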

[3] = test system: Brugia malayi; test: Antifilarial activity against adult Brugia malayi at 31.25 ug/ml by MTT assay relative to control; type: functional
How it was run: (§3)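 Adult female worms were recovered from jird peritoneal cavity 120–150 days after i.p. L3 inoculation. One worm per well sat in 1000 µL RPMI 1640 with antibiotics and 10% FBS, in duplicate, 48 h at 37 °C in CO2. After motility scoring, worms went through the MTT reduction assay. Result is % inhibition of MTT reduction vs untreated control.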

[4] = test system: Brugia malayi; test: Antifilarial activity against adult Brugia malayi at 7.8 ug/ml by MTT assay relative to control; type: functional; how it was run: as §3
[5] = test system: Brugia malayi; test: Antifilarial activity against adult Brugia malayi assessed as inhibition of motility at 1.9 ug/ml incubated for 48 hrs followed by washout measured after 1 hr in the absence of drug by microscopic analysis; type: functional; how it was run: as §1
[6] = test system: Brugia malayi; test: Antifilarial activity against microfilariae Brugia malayi after 48 hrs by MTT assay; type: functional, organism-based
[7] = test system: Brugia malayi; test: Antifilarial activity against adult Brugia malayi at 1.9 ug/ml by MTT assay relative to control; type: functional; how it was run: as §3
[8] = test system: Brugia malayi; test: Antifilarial activity against adult Brugia malayi after 48 hrs by MTT assay; type: functional, organism-based; how it was run: as §3
[9] = test system: Brugia malayi; test: Antifilarial activity against adult Brugia malayi infected in jird assessed as sterilized female worm at 50 mg/kg, ip administered for 5 consecutive days measured on day 51; type: functional; details: route intraperitoneal
How it was run: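 In the i.p.-transplanted adult B. malayi jird model, 50 mg/kg was given i.p. for 5 consecutive days, 5 animals per group. Necropsy on day 51 recovered peritoneal worms. Live females were teased in PBS pH 7.2 and uterine oocytes, eggs and mf checked microscopically for abnormality or death. Result is % sterilized females.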

[10] = test system: Brugia malayi; test: Antifilarial activity against microfilariae Brugia malayi assessed as inhibition of motility at 3.9 ug/ml incubated for 48 hrs followed by washout measured after 1 hr in the absence of drug by microscopic analysis; type: functional; how it was run: as §2
[11] = Selectivity ratio of CC50 for african green monkey Vero cells to IC50 for adult Brugia malayi; type: ADME, cell-based
How it was run: (§4)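 SI = CC50 (Vero, resazurin assay) / IC50. IC50 came from % motility inhibition of adult female worms or mf over two-fold dilutions from MIC down to 0.3 µg/mL. It was derived from a concentration vs % motility-inhibition plot.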

[12] = Selectivity ratio of CC50 for african green monkey Vero cells to IC50 for microfilariae Brugia malayi; type: ADME, cell-based; details: for selectivity ratio: Vero cells, read-out: Ratio CC50/IC50; how it was run: as §4
[13] = test system: Brugia malayi; test: Antifilarial activity against adult Brugia malayi assessed as inhibition of motility at 15.6 ug/ml incubated for 48 hrs followed by washout measured after 1 hr in the absence of drug by microscopic analysis; type: functional; how it was run: as §1
[14] = test system: Brugia malayi; test: Antifilarial activity against adult Brugia malayi infected in jird assessed as worm mortality at 50 mg/kg, ip administered for 5 consecutive days measured on day 51; type: functional; details: route intraperitoneal
How it was run: (§5)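 Jirds carrying intraperitoneally transplanted adult B. malayi (sub-periodic strain), 5 animals per group, dosed daily for 5 days. Killed on day 51 after a 50-day observation period. Worms recovered from the peritoneal cavity and scored microscopically for motility, death or encapsulation, giving % adulticidal activity over untreated control, mean ± SE. Live females teased in PBS pH 7.2 to score uterine-content abnormalities as sterilization.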

[15] = test system: Brugia malayi; test: Antifilarial activity against microfilariae Brugia malayi assessed as inhibition of motility at 7.8 ug/ml incubated for 48 hrs followed by washout measured after 1 hr in the absence of drug by microscopic analysis; type: functional; how it was run: as §2
[16] = test system: Brugia malayi; test: Antifilarial activity against adult Brugia malayi at 3.9 ug/ml by MTT assay relative to control; type: functional; how it was run: as §3
[17] = (§6) Cytotoxicity against african green monkey Vero cells after 72 hrs by resazurin dye-based fluorimetric analysis; type: cell-based; details: chlorocebus sabaeus, Vero cells
How it was run: (§7)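 Vero cells were seeded at 10,000 per well and left overnight at 37 °C in CO2. Samples were tested in triplicate from a 300 µg/mL top concentration in 3:1 serial dilutions, with drug-free and cell-free controls. Resazurin was added after 72 h drug exposure for 2–4 h, then read at ex 536/em 588 nm. CC50 was taken from fluorescence vs concentration.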

[18] = test system: Brugia malayi; test: Antifilarial activity against adult Brugia malayi at 15.6 ug/ml by MTT assay relative to control; type: functional; how it was run: as §3
[19] = test system: Brugia malayi; test: Antifilarial activity against microfilariae Brugia malayi assessed as inhibition of motility at 15.6 ug/ml incubated for 48 hrs followed by washout measured after 1 hr in the absence of drug by microscopic analysis; type: functional; how it was run: as §2
[20] = test system: Brugia malayi; test: Antifilarial activity against adult Brugia malayi assessed as inhibition of motility at 3.9 ug/ml incubated for 48 hrs followed by washout measured after 1 hr in the absence of drug by microscopic analysis; type: functional; how it was run: as §1
[21] = test system: Brugia malayi; test: Antifilarial activity against microfilariae Brugia malayi assessed as inhibition of motility at 1.9 ug/ml incubated for 48 hrs followed by washout measured after 1 hr in the absence of drug by microscopic analysis; type: functional; how it was run: as §2
[22] = test system: Brugia malayi; test: Antifilarial activity against adult Brugia malayi assessed as inhibition of motility at 7.8 ug/ml incubated for 48 hrs followed by washout measured after 1 hr in the absence of drug by microscopic analysis; type: functional; how it was run: as §1
[23] = test system: Brugia malayi; test: Antifilarial activity against adult Brugia malayi infected in jird assessed as worm mortality at 100 mg/kg, sc administered for 5 consecutive days measured on day 51; type: functional; details: route subcutaneous; how it was run: as §5
[24] = test system: Brugia malayi; test: Antifilarial activity against adult Brugia malayi infected in jird assessed as sterilized female worm at 100 mg/kg, sc administered for 5 consecutive days measured on day 51; type: functional; details: route subcutaneous
How it was run: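 Jirds carrying i.p.-transplanted adult B. malayi got 100 mg/kg s.c. daily for 5 days, 5 animals per group. They were euthanized on day 51 and worms recovered from the peritoneal cavity. Live females were teased in PBS pH 7.2 and uterine contents examined microscopically. Any abnormal or dead oocytes, eggs or mf counted as sterilized, reported as % sterile females.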

[25] = test system: Vero; test: as §6; type: cell-based; details: chlorocebus sabaeus, vero, 72 h; how it was run: as §7
[26] = Brugia malayi, 48 h, read-out: IC50

Compound	inhibition at 31.25 µg/mL [1]	inhibition at 31.25 µg/mL [2]	inhibition at 31.25 µg/mL [3]	inhibition at 7.8 µg/mL [4]	MIC ([6]; Brugia malayi, 48 h)	IC50 [6, 26]	MIC [8]	Activity [9]	selectivity ratio [12]	Activity [14]	inhibition at 7.8 µg/mL [15]	CC50 at 72 h [17]	inhibition at 15.6 µg/mL [18]	inhibition at 15.6 µg/mL [19]	other results
O=C(O)c1ccc(O)c(O)c1 [PROTOCATECHUIC ACID]	50%	60%	20.6%	–	–	–	–	–	–	–	–	–	–	–	–
Oc1cc(O)c2c(c1)O[C@@H](c1ccc(O)c(O)c1)[C@H](O)C2 [(-)-CATECHIN]	60%	60%	43.2%	–	–	–	–	–	–	–	–	–	–	–	–
CC/C=C\C/C=C\C/C=C\CCCCCCCC(=O)OC[C@H](CO[C@@H]1O[C@H](CO[C@H]2O[C@H](CO)[C@H](O)[C@H](O)[C@H]2O)[C@H](O)[C@H](O)[C@H]1O)OC(=O)CCCCCCC/C=C\C/C=C\C/C=C\CC	100%	100%	82.9%	61.8%	15.6 µg/mL (≈ 16.6 µM)	1.61 µg/mL (≈ 1.71 µM)	3.9 µg/mL (≈ 4.16 µM)	0%	> 62.2	-58.3%	99%	> 100 µg/mL	75%	100%	inhibition at 1.9 µg/mL [5]: 90%; inhibition at 1.9 µg/mL [7]: 43.6%; IC50 [8]: 1.25 µg/mL (≈ 1.33 µM); inhibition at 3.9 µg/mL [10]: 95%; selectivity ratio ([11]; Vero cells, read-out: Ratio CC50/IC50): > 80; inhibition at 15.6 µg/mL [13]: 100%; inhibition at 3.9 µg/mL [16]: 52.1%; inhibition at 3.9 µg/mL [20]: 100%; inhibition at 1.9 µg/mL [21]: 60%; inhibition at 7.8 µg/mL [22]: 100%
CCCCCCCCCCCCCCCCCCCCCCCCCCCCO [OCTACOSANOL]	50%	100%	32.6%	0%	31.2 µg/mL (≈ 76.1 µM)	3.26 µg/mL (≈ 7.94 µM)	inactive	0%	> 30.7	-49.95%	85%	> 100 µg/mL	0%	95%	inhibition [13]: inactive; inhibition [22]: inactive
Oc1ccc([C@H]2Oc3cc(O)cc(O)c3C[C@H]2O)cc1 [EPIAFZELECHIN (2R,3R)(-)]	50%	59%	14.8%	–	–	–	–	–	–	–	–	–	–	–	–
CCCCCCCC/C=C\CCCCCCCC(=O)OC[C@H](CO[C@@H]1O[C@H](CO[C@H]2O[C@H](CO)[C@H](O)[C@H](O)[C@H]2O)[C@H](O)[C@H](O)[C@H]1O)OC(=O)CCCCCCCCCCCCCCC	50%	100%	24.6%	0%	31.2 µg/mL (≈ 34 µM)	1.05 µg/mL (≈ 1.14 µM)	inactive	0%	> 95.2	-54.15%	90%	> 100 µg/mL	0%	99%	inhibition at 3.9 µg/mL [10]: 80%; inhibition [13]: inactive; inhibition at 3.9 µg/mL [16]: 0%; inhibition [20]: inactive; inhibition [22]: inactive
CC/C=C\C/C=C\C/C=C\CCCCCCCC(=O)OC[C@H](CO[C@@H]1O[C@H](CO[C@H]2O[C@H](CO)[C@H](O)[C@H](O)[C@H]2O)[C@H](O)[C@H](O)[C@H]1O)OC(=O)CCCCCCCCCCCCCCC	50%	100%	30%	0%	31.2 µg/mL (≈ 34.1 µM)	2.7 µg/mL (≈ 2.95 µM)	inactive	0%	> 37	-45.8%	90%	> 100 µg/mL	0%	95%	inhibition at 3.9 µg/mL [10]: 70%; inhibition [13]: inactive; inhibition at 3.9 µg/mL [16]: 0%; inhibition [20]: inactive; inhibition [22]: inactive
IVERMECTIN [listing 1 of 2 here]	–	–	–	–	–	–	–	–	–	–	–	–	–	–	MIC [6]: 125 µg/mL
CCN(CC)C(=O)N1CCN(C)CC1 [DIETHYLCARBAMAZINE]	–	–	–	–	–	–	inactive	–	–	–	–	–	–	–	MIC [6]: inactive; Activity [23]: -30.5%; Activity [24]: 0%
Oc1cc(O)c2c(c1)O[C@H](c1ccc(O)c(O)c1)[C@H](O)C2 [(-)-EPICATECHIN]	50%	50%	34.8%	–	–	–	–	–	–	–	–	–	–	–	–
IVERMECTIN [listing 2 of 2 here]	–	–	–	–	–	–	–	–	–	–	–	–	–	–	IC50 [6]: 3.62 µg/mL; Ratio CC50/IC50 ([11]; vero): > 62.11; Ratio CC50/IC50 ([12]; vero): > 27.62; CC50 [25]: 52.84 µg/mL
